From ChEMBL document CHEMBL3785035, “Phase II Metabolic Pathways of Spectinamide Antitubercular Agents: A Comparative Study of the Reactivity of 4-Substituted Pyridines to Glutathione Conjugation” (Medchemcomm, 2016) come the findings set out here.

Bounds are passed on as bounds.

As usually defined, the half-life is the time in which the quantity being followed falls by half. A higher half-life goes with slow decline.

System in the first data set: not listed separately
Description: Metabolic stability in human liver S9 fraction assessed as parent compound remaining at 100 uM preincubated for 5 mins followed by UDPGA addition measured after 2 hrs by LC-MS/MS analysis. The data set is classed as ADME, subcellular. To be noted: read-out: Stability. In a few lines:
(§1)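 Glucuronidation: 2 mg/mL rat or human S9 in 0.1 M potassium phosphate pH 7.4, activated with alamethicin (50 μg) 15 min on ice. Then 1 mM MgCl2 was added, with 5 min preincubation at 37 °C. Started with UDPGA (5 mM in incubation); controls without UDPGA. Samples taken to 120 min and quenched with methanol plus internal standard. LC-MS/MS; % parent relative to time zero.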
Regarding `CN[C@@H]1[C@H](O)[C@H](NC)[C@H]2O[C@]3(O)[C@H](O[C@@H]2[C@H]1O)O[C@H](C)C[C@H]3NC(=O)Cc1cc(Cl)c(C)cn1`, the remaining at 2 h, 100 µM was greater than 93%.
Regarding `CN[C@@H]1[C@H](O)[C@H](NC)[C@H]2O[C@]3(O)[C@H](O[C@@H]2[C@H]1O)O[C@H](C)C[C@H]3NC(=O)Cc1cc(Cl)c(OC)cn1`, the remaining at 2 h, 100 µM was greater than 93%.
For the molecule `CN[C@@H]1[C@H](O)[C@H](NC)[C@H]2O[C@]3(O)[C@H](O[C@@H]2[C@H]1O)O[C@H](C)C[C@H]3NC(=O)Cc1ccc(O)cn1`, the remaining at 2 h, 100 µM is greater than 93%.
Turning to `CN[C@@H]1[C@H](O)[C@H](NC)[C@H]2O[C@]3(O)[C@H](O[C@@H]2[C@H]1O)O[C@H](C)C[C@H]3NC(=O)Cc1cc(Cl)c(F)cn1`, the remaining at 2 h, 100 µM is greater than 93%.

System in another data set: not listed separately
Description: Metabolic stability in rat liver S9 fraction assessed as parent compound remaining at 100 uM preincubated for 5 mins followed by UDPGA addition measured after 2 hrs by LC-MS/MS analysis. The data set is classed as ADME, subcellular. To be noted: read-out: Stability. An outline of the steps:
as §1
Take `CN[C@@H]1[C@H](O)[C@H](NC)[C@H]2O[C@]3(O)[C@H](O[C@@H]2[C@H]1O)O[C@H](C)C[C@H]3NC(=O)Cc1cc(Cl)c(C)cn1`: the remaining at 2 h, 100 µM was greater than 93%.
The same measure, in the same setting: then `CN[C@@H]1[C@H](O)[C@H](NC)[C@H]2O[C@]3(O)[C@H](O[C@@H]2[C@H]1O)O[C@H](C)C[C@H]3NC(=O)Cc1cc(Cl)c(OC)cn1`, with greater than 93%.
As for `CN[C@@H]1[C@H](O)[C@H](NC)[C@H]2O[C@]3(O)[C@H](O[C@@H]2[C@H]1O)O[C@H](C)C[C@H]3NC(=O)Cc1ccc(O)cn1`, the remaining at 2 h, 100 µM was greater than 93%.
Still for that read-out and setting: with `CN[C@@H]1[C@H](O)[C@H](NC)[C@H]2O[C@]3(O)[C@H](O[C@@H]2[C@H]1O)O[C@H](C)C[C@H]3NC(=O)Cc1cc(Cl)c(F)cn1` the figure was greater than 93%.

The test system of another data set is Liver. Description: (§2) Metabolic stability in rat liver S9 fraction assessed as parent compound remaining at 100 uM preincubated for 5 mins followed by PAPS addition measured after 2 hrs by LC-MS/MS analysis. The data set is classed as ADME, subcellular. To be noted: s9, 2 h, 100 µM. In a few lines:
(§3)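 Sulfation incubation: rat or human liver S9 at 2 mg/mL in 0.1 M potassium phosphate pH 7.4 with 1 mM MgCl2. Preincubated 5 min at 37 °C, then started with PAPS (0.2 mM in incubation). Controls lacked PAPS. Aliquots taken over 120 min and quenched in cold methanol with internal standard. LC-MS/MS read-out; parent remaining expressed against time zero.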
For the molecule `CN[C@@H]1[C@H](O)[C@H](NC)[C@H]2O[C@]3(O)[C@H](O[C@@H]2[C@H]1O)O[C@H](C)C[C@H]3NC(=O)Cc1cc(Cl)c(C)cn1`, the Stability result was “Stable”.

System in the next data set: not listed separately
Described as §2. The data set is classed as ADME, subcellular. To be noted: liver S9 fraction, read-out: Stability. An outline of the steps:
as §3
For the molecule `CN[C@@H]1[C@H](O)[C@H](NC)[C@H]2O[C@]3(O)[C@H](O[C@@H]2[C@H]1O)O[C@H](C)C[C@H]3NC(=O)Cc1cc(Cl)c(OC)cn1`, the remaining at 2 h, 100 µM is greater than 95%.
For the molecule `CN[C@@H]1[C@H](O)[C@H](NC)[C@H]2O[C@]3(O)[C@H](O[C@@H]2[C@H]1O)O[C@H](C)C[C@H]3NC(=O)Cc1ccc(O)cn1`, the remaining at 2 h, 100 µM is greater than 95%.
On to `CN[C@@H]1[C@H](O)[C@H](NC)[C@H]2O[C@]3(O)[C@H](O[C@@H]2[C@H]1O)O[C@H](C)C[C@H]3NC(=O)Cc1cc(Cl)c(F)cn1`, for which the remaining at 2 h, 100 µM is greater than 95%.

System in a further data set: not listed separately
The data set can be described thus: Half life in rat liver S9 fraction at 100 uM preincubated for 5 mins followed by glutathione addition measured after 2 hrs by LC-MS/MS analysis. The data set is classed as ADME, subcellular.
Details: not given
An outline of the steps:
(§4)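 S9 (rat or human) at 10 mg/mL in 0.1 M potassium phosphate pH 7.4, with 1 mM MgCl2. Preincubated 5 min at 37 °C, 150 rpm, then started with glutathione (0.2 mM in incubation). Controls lacked glutathione. Sampled 0–120 min, quenched in ice-cold methanol with internal standard. Parent measured by HILIC LC-MS/MS and expressed as % of time zero. Mean with %CV.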
`CN[C@@H]1[C@H](O)[C@H](NC)[C@H]2O[C@]3(O)[C@H](O[C@@H]2[C@H]1O)O[C@H](C)C[C@H]3NC(=O)Cc1cc(Cl)c(C)cn1` showed a half-life at 100 µM of 39.6 min.
On the same count and under the same terms, with `CN[C@@H]1[C@H](O)[C@H](NC)[C@H]2O[C@]3(O)[C@H](O[C@@H]2[C@H]1O)O[C@H](C)C[C@H]3NC(=O)Cc1cc(Cl)c(OC)cn1` the figure was 402 min.
The molecule `CN[C@@H]1[C@H](O)[C@H](NC)[C@H]2O[C@]3(O)[C@H](O[C@@H]2[C@H]1O)O[C@H](C)C[C@H]3NC(=O)Cc1ccc(O)cn1` gave a half-life at 100 µM greater than 3000 min.
Molecule `CN[C@@H]1[C@H](O)[C@H](NC)[C@H]2O[C@]3(O)[C@H](O[C@@H]2[C@H]1O)O[C@H](C)C[C@H]3NC(=O)Cc1cc(Cl)c(F)cn1` came in with a half-life at 100 µM greater than 3000 min.
In turn, `CC(=O)Nc1ccc(O)cc1` [ACETAMINOPHEN] had a half-life at 100 µM of 88.8 min.

System in the next data set: not listed separately
Description: Metabolic stability in human liver S9 fraction assessed as parent compound remaining at 100 uM preincubated for 5 mins followed by glutathione addition measured after 2 hrs by LC-MS/MS analysis. The data set is classed as ADME, subcellular. The settings on record: read-out: Stability. In a few lines:
as §4
Turning to `CN[C@@H]1[C@H](O)[C@H](NC)[C@H]2O[C@]3(O)[C@H](O[C@@H]2[C@H]1O)O[C@H](C)C[C@H]3NC(=O)Cc1cc(Cl)c(C)cn1`, the remaining at 2 h, 100 µM came out at 93.5%.
With `CN[C@@H]1[C@H](O)[C@H](NC)[C@H]2O[C@]3(O)[C@H](O[C@@H]2[C@H]1O)O[C@H](C)C[C@H]3NC(=O)Cc1cc(Cl)c(OC)cn1`, the remaining at 2 h, 100 µM worked out at 98.8%.
As for `CN[C@@H]1[C@H](O)[C@H](NC)[C@H]2O[C@]3(O)[C@H](O[C@@H]2[C@H]1O)O[C@H](C)C[C@H]3NC(=O)Cc1ccc(O)cn1`, the remaining at 2 h, 100 µM was determined as 99.9%.
With `CN[C@@H]1[C@H](O)[C@H](NC)[C@H]2O[C@]3(O)[C@H](O[C@@H]2[C@H]1O)O[C@H](C)C[C@H]3NC(=O)Cc1cc(Cl)c(F)cn1`, the remaining at 2 h, 100 µM was 98.6%.
Take `CC(=O)Nc1ccc(O)cc1` [ACETAMINOPHEN]: the remaining at 2 h, 100 µM is 74.5%.

System in another data set: not listed separately
The data set can be described thus: Metabolic stability in rat liver S9 fraction assessed as parent compound remaining at 100 uM preincubated for 5 mins followed by glutathione addition measured after 2 hrs by LC-MS/MS analysis. It is filed as ADME, subcellular. The settings on record: read-out: Stability. An outline of the steps: as §4
In the case of `CN[C@@H]1[C@H](O)[C@H](NC)[C@H]2O[C@]3(O)[C@H](O[C@@H]2[C@H]1O)O[C@H](C)C[C@H]3NC(=O)Cc1cc(Cl)c(C)cn1`, the remaining at 2 h, 100 µM is 12.9%.
As to `CN[C@@H]1[C@H](O)[C@H](NC)[C@H]2O[C@]3(O)[C@H](O[C@@H]2[C@H]1O)O[C@H](C)C[C@H]3NC(=O)Cc1cc(Cl)c(OC)cn1`, the remaining at 2 h, 100 µM was 81.1%.
On to `CN[C@@H]1[C@H](O)[C@H](NC)[C@H]2O[C@]3(O)[C@H](O[C@@H]2[C@H]1O)O[C@H](C)C[C@H]3NC(=O)Cc1ccc(O)cn1`, for which the remaining at 2 h, 100 µM came out at 98.6%.
Regarding `CN[C@@H]1[C@H](O)[C@H](NC)[C@H]2O[C@]3(O)[C@H](O[C@@H]2[C@H]1O)O[C@H](C)C[C@H]3NC(=O)Cc1cc(Cl)c(F)cn1`, the remaining at 2 h, 100 µM amounted to 98.6%.
As for `CC(=O)Nc1ccc(O)cc1` [ACETAMINOPHEN], the remaining at 2 h, 100 µM is 43%.

A further data set has as its system Liver. The data set can be described thus: (§5) Metabolic stability in human liver S9 fraction assessed as parent compound remaining at 100 uM preincubated for 5 mins followed by PAPS addition measured after 2 hrs by LC-MS/MS analysis. The data set is classed as ADME, subcellular. The settings on record: s9, 2 h, 100 µM. An outline of the steps:
as §3
On to `CN[C@@H]1[C@H](O)[C@H](NC)[C@H]2O[C@]3(O)[C@H](O[C@@H]2[C@H]1O)O[C@H](C)C[C@H]3NC(=O)Cc1cc(Cl)c(C)cn1`, for which the Stability is 91%.

System in another data set: not listed separately
Described as §5. The data set is classed as ADME, subcellular. The settings on record: liver S9 fraction. In a few lines:
as §3
For the molecule `CN[C@@H]1[C@H](O)[C@H](NC)[C@H]2O[C@]3(O)[C@H](O[C@@H]2[C@H]1O)O[C@H](C)C[C@H]3NC(=O)Cc1cc(Cl)c(OC)cn1`, the remaining at 2 h, 100 µM was greater than 96%.
`CN[C@@H]1[C@H](O)[C@H](NC)[C@H]2O[C@]3(O)[C@H](O[C@@H]2[C@H]1O)O[C@H](C)C[C@H]3NC(=O)Cc1ccc(O)cn1`: the remaining at 2 h, 100 µM is greater than 96%.
As for `CN[C@@H]1[C@H](O)[C@H](NC)[C@H]2O[C@]3(O)[C@H](O[C@@H]2[C@H]1O)O[C@H](C)C[C@H]3NC(=O)Cc1cc(Cl)c(F)cn1`, the remaining at 2 h, 100 µM was greater than 96%.

System in a further data set: not listed separately
Description: Half life in human liver S9 fraction at 100 uM preincubated for 5 mins followed by glutathione addition measured after 2 hrs by LC-MS/MS analysis.
Details: not given
The data set is classed as ADME, subcellular. In a few lines: as §4
On to `CN[C@@H]1[C@H](O)[C@H](NC)[C@H]2O[C@]3(O)[C@H](O[C@@H]2[C@H]1O)O[C@H](C)C[C@H]3NC(=O)Cc1cc(Cl)c(C)cn1`, for which the half-life at 100 µM was 1380 min.
The same measure, in the same setting: then `CN[C@@H]1[C@H](O)[C@H](NC)[C@H]2O[C@]3(O)[C@H](O[C@@H]2[C@H]1O)O[C@H](C)C[C@H]3NC(=O)Cc1cc(Cl)c(OC)cn1`, with greater than 3000 min; and `CN[C@@H]1[C@H](O)[C@H](NC)[C@H]2O[C@]3(O)[C@H](O[C@@H]2[C@H]1O)O[C@H](C)C[C@H]3NC(=O)Cc1ccc(O)cn1`, with greater than 3000 min; and `CN[C@@H]1[C@H](O)[C@H](NC)[C@H]2O[C@]3(O)[C@H](O[C@@H]2[C@H]1O)O[C@H](C)C[C@H]3NC(=O)Cc1cc(Cl)c(F)cn1`, with greater than 3000 min.
Take `CC(=O)Nc1ccc(O)cc1` [ACETAMINOPHEN]: the half-life at 100 µM is 264 min.
